How the values were obtained:
HCC 2998 = assay: Cytotoxicity against human HCC2998 cells assessed as cell growth at 10 uM after 48 hrs by SRB assay relative to control; type: functional; conditions: HCC 2998, 48 h, read-out: Activity
Procedure, shortened: (§1)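 First-stage NCI-60 screen by the NCI Developmental Therapeutics Program. Each compound was tested once at a single concentration of 10 μM against the 60-cell-line panel. Growth percentage was reported for each cell line.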

MCF7 = assay: Cytotoxicity against human MCF7 cells assessed as cell growth at 10 uM after 48 hrs by SRB assay relative to control; type: functional; conditions: MCF7, 48 h, read-out: Activity; procedure, shortened: as §1
SF-268 = assay: Cytotoxicity against human SF268 cells assessed as cell growth at 10 uM after 48 hrs by SRB assay relative to control; type: functional; conditions: SF-268, 48 h, read-out: Activity
Procedure, shortened: (§2)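 First-stage NCI DTP one-dose screen against the 60 human tumour cell line panel. Compounds were tested at a single 10 μM level, and results are given as growth percentage.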

U-251 = assay: Cytotoxicity against human U251 cells assessed as cell growth at 10 uM after 48 hrs by SRB assay relative to control; type: functional; conditions: U-251, 48 h, read-out: Activity
Procedure, shortened: (§3)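 NCI-60 one-dose screen run by NCI DTP: each cell line exposed to a single 10 µM dose, and percentage growth recorded against untreated growth.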

LOX IMVI = assay: Cytotoxicity against human LOXIMVI cells assessed as cell growth at 10 uM after 48 hrs by SRB assay relative to control; type: functional; conditions: read-out: Activity; procedure, shortened: as §1
786-0 = assay: Cytotoxicity against human 786-0 cells assessed as cell growth at 10 uM after 48 hrs by SRB assay relative to control; type: functional; conditions: 786-0, 48 h, read-out: Activity; procedure, shortened: as §1
HCT-15 = assay: Cytotoxicity against human HCT15 cells assessed as cell growth at 10 uM after 48 hrs by SRB assay relative to control; type: functional; conditions: HCT-15, 48 h, read-out: Activity; procedure, shortened: as §1
M14 = assay: Cytotoxicity against human M14 cells assessed as cell growth at 10 uM after 48 hrs by SRB assay relative to control; type: functional; conditions: M14, 48 h, read-out: Activity; procedure, shortened: as §1
NCI-H23 = assay: Cytotoxicity against human NCI-H23 cells assessed as cell growth at 10 uM after 48 hrs by SRB assay relative to control; type: functional; conditions: NCI-H23, 48 h, read-out: Activity; procedure, shortened: as §2
A498 = assay: Cytotoxicity against human A498 cells assessed as cell growth at 10 uM after 48 hrs by SRB assay relative to control; type: functional; conditions: A498, 48 h, read-out: Activity; procedure, shortened: as §1
NCI-H322M = assay: Cytotoxicity against human NCI-H322M cells assessed as cell growth at 10 uM after 48 hrs by SRB assay relative to control; type: functional; conditions: read-out: Activity; procedure, shortened: as §2
OVCAR-4 = assay: Cytotoxicity against human OVCAR4 cells assessed as cell growth at 10 uM after 48 hrs by SRB assay relative to control; type: functional; conditions: OVCAR-4, 48 h, read-out: Activity; procedure, shortened: as §2
MDA-MB-468 = assay: Cytotoxicity against human MDA-MB-468 cells assessed as cell growth at 10 uM after 48 hrs by SRB assay relative to control; type: functional; conditions: MDA-MB-468, 48 h, read-out: Activity; procedure, shortened: as §2
MDA-MB-231 = assay: Cytotoxicity against human MDA-MB-231 cells assessed as cell growth at 10 uM after 48 hrs by SRB assay relative to control; type: functional; conditions: MDA-MB-231, 48 h, read-out: Activity; procedure, shortened: as §2
SK-MEL-5 = assay: Cytotoxicity against human SK-MEL-5 cells assessed as cell growth at 10 uM after 48 hrs by SRB assay relative to control; type: functional; conditions: SK-MEL-5, 48 h, read-out: Activity; procedure, shortened: as §2
HOP-92 = assay: Cytotoxicity against human HOP92 cells assessed as cell growth at 10 uM after 48 hrs by SRB assay relative to control; type: functional; conditions: HOP-92, 48 h, read-out: Activity; procedure, shortened: as §1
RPMI-8226 = assay: Cytotoxicity against human RPMI8226 cells assessed as cell growth at 10 uM after 48 hrs by SRB assay relative to control; type: functional; conditions: RPMI-8226, 48 h, read-out: Activity; procedure, shortened: as §2
CCRF-CEM = assay: Cytotoxicity against human CCRF-CEM cells assessed as cell growth at 10 uM after 48 hrs by SRB assay relative to control; type: functional; conditions: read-out: Activity; procedure, shortened: as §1
CAKI-1 = assay: Cytotoxicity against human Caki1 cells assessed as cell growth at 10 uM after 48 hrs by SRB assay relative to control; type: functional; conditions: CAKI-1, 48 h, read-out: Activity; procedure, shortened: as §1
HOP-62 = assay: Cytotoxicity against human HOP62 cells assessed as cell growth at 10 uM after 48 hrs by SRB assay relative to control; type: functional; conditions: HOP-62, 48 h, read-out: Activity; procedure, shortened: as §1
MDA-MB-435 = assay: Cytotoxicity against human MDA-MB-435 cells assessed as cell growth at 10 uM after 48 hrs by SRB assay relative to control; type: functional; conditions: MDA-MB-435, 48 h, read-out: Activity; procedure, shortened: as §2
UACC-257 = assay: Cytotoxicity against human UACC257 cells assessed as cell growth at 10 uM after 48 hrs by SRB assay relative to control; type: functional; conditions: UACC-257, 48 h, read-out: Activity; procedure, shortened: as §3
SF-295 = assay: Cytotoxicity against human SF295 cells assessed as cell growth at 10 uM after 48 hrs by SRB assay relative to control; type: functional; conditions: SF-295, 48 h, read-out: Activity; procedure, shortened: as §2
DU-145 = assay: Cytotoxicity against human DU145 cells after 72 hrs by MTT assay; type: functional, cell-based; conditions: DU-145, 72 h
Procedure, shortened: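 DU-145 cells grown in RPMI-1640 with 5% heat-inactivated fetal calf serum at 37 °C, 5% CO2. About 2×10^3 cells per well were seeded and incubated for 24 h. Compounds were dissolved in DMSO freshly and diluted into medium (vehicle 0.1% DMSO), then cells were exposed for 72 h. MTT was added for 3 h at 37 °C and absorbance read at 570 nm.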

PC-3 = assay: Cytotoxicity against human PC3 cells assessed as cell growth at 10 uM after 48 hrs by SRB assay relative to control; type: functional; conditions: PC-3, 48 h, read-out: Activity; procedure, shortened: as §2
NCI-H522 = assay: Cytotoxicity against human NCI-H522 cells assessed as cell growth at 10 uM after 48 hrs by SRB assay relative to control; type: functional; conditions: NCI-H522, 48 h, read-out: Activity; procedure, shortened: as §2
T47D = assay: Cytotoxicity against human T47D cells assessed as cell growth at 10 uM after 48 hrs by SRB assay relative to control; type: functional; conditions: read-out: Activity; procedure, shortened: as §3
[1] = Cytotoxicity against human EKVX cells assessed as cell growth at 10 uM after 48 hrs by SRB assay relative to control; type: functional; conditions: read-out: Activity; procedure, shortened: as §1
A549 = assay: Cytotoxicity against human A549 cells assessed as cell growth at 10 uM after 48 hrs by SRB assay relative to control; type: functional; conditions: A549, 48 h, read-out: Activity; procedure, shortened: as §1

Structure (SMILES) | growth at 10 µM (HCC 2998) | growth at 10 µM (MCF7) | growth at 10 µM (SF-268) | growth at 10 µM (U-251) | growth at 10 µM (LOX IMVI) | growth at 10 µM (786-0) | growth at 10 µM (HCT-15) | growth at 10 µM (M14) | growth at 10 µM (NCI-H23) | growth at 10 µM (A498) | growth at 10 µM (NCI-H322M) | growth at 10 µM (OVCAR-4) | growth at 10 µM (MDA-MB-468) | growth at 10 µM (MDA-MB-231) | growth at 10 µM (HOP-92) | growth at 10 µM (RPMI-8226) | growth at 10 µM (CCRF-CEM) | growth at 10 µM (CAKI-1) | growth at 10 µM (HOP-62) | growth at 10 µM (UACC-257) | further results
O=C1c2ccccc2C(=O)c2c1cc(SCc1ccccc1)c1nsnc21 | 115% | 56.4% | 56% | 30.5% | 7.49% | 92.6% | 54.7% | 86.5% | 55.3% | 88.6% | 98.4% | -68.2% | -85.3% | -13.4% | -14.4% | 43.2% | 0.65% | 73.8% | 83.7% | 58.9% | growth at 10 µM (SK-MEL-5): 22.5%; growth at 10 µM (MDA-MB-435): -48.3%; growth at 10 µM (SF-295): 91.6%; IC50 (DU-145): 6.35 µM; growth at 10 µM (PC-3): 38.4%; growth at 10 µM (NCI-H522): 78.9%; growth at 10 µM (T47D): -46.1%; growth at 10 µM [1]: 95%; growth at 10 µM (A549): 102%
O=C1c2ccccc2C(=O)c2c1cc(Cl)c1nsnc21 | 106% | 65.4% | 37% | 29.2% | 10.2% | 102% | 96.8% | 103% | 75% | 93.8% | 108% | -75% | -88.3% | -23.4% | -52.2% | 27.8% | -41.8% | 96.5% | 75.8% | 76.1% | growth at 10 µM (SK-MEL-5): 72.5%; growth at 10 µM (SF-295): 109%; IC50 (DU-145): 6.68 µM; growth at 10 µM (PC-3): 23.5%; growth at 10 µM (NCI-H522): 89.5%; growth at 10 µM (T47D): -54.6%; growth at 10 µM [1]: 82.2%; growth at 10 µM (A549): 103%
O=C1c2ccccc2C(=O)c2c1cc(Sc1ccccc1)c1nsnc21 | 111% | 94.9% | 102% | 88.8% | 42% | 110% | 93.9% | 106% | 79.2% | 95% | 101% | 57.8% | 87.3% | 66.7% | 118% | 78.2% | 15.7% | 89% | 110% | 92.8% | growth at 10 µM (SK-MEL-5): 85.7%; growth at 10 µM (SF-295): 106%; IC50 (DU-145): > 15 µM; growth at 10 µM (PC-3): 87.3%; growth at 10 µM (NCI-H522): 94.9%; growth at 10 µM (T47D): 93.2%; growth at 10 µM [1]: 97.8%; growth at 10 µM (A549): 106%
O=C1c2ccccc2C(=O)c2c1cc(Sc1ccc(Cl)cc1)c1nsnc21 | 107% | 86.1% | 105% | 104% | 83.2% | 109% | 98.1% | 105% | 100% | 93% | 99.5% | 76.8% | 46.1% | 89% | 94.8% | 90.2% | 79.3% | 87% | 102% | 95.5% | growth at 10 µM (MDA-MB-435): 107%; growth at 10 µM (SF-295): 97.3%; IC50 (DU-145): > 15 µM; growth at 10 µM (PC-3): 86.9%; growth at 10 µM (NCI-H522): 93.4%; growth at 10 µM (T47D): 85%; growth at 10 µM [1]: 94.8%; growth at 10 µM (A549): 104%
